Broadly, the IC50 is the concentration that inhibits the measured activity by half. The inhibition is how much of the control response was suppressed. By solubility (kinetic) is commonly meant the concentration staying in solution when a stock, usually in DMSO, is diluted into the medium.

Results on 1 molecule are retold here after ChEMBL document CHEMBL3407343, “Functionalized tetrahydro-1H-pyrido[4,3-b]indoles: a novel chemotype with Sirtuin 2 inhibitory activity” (Eur J Med Chem, 2015).

The structures appear in SMILES notation. In brackets after ≈: the same amount, converted by molar mass. Activity calls are given as the source filed them. The rule behind the calls is not given here.

In data set [1] the target is T1, NAD-dependent protein deacetylase sirtuin-1 (Homo sapiens, UniProt Q96EB6).
T1 sequence (Q96EB6 whole entry): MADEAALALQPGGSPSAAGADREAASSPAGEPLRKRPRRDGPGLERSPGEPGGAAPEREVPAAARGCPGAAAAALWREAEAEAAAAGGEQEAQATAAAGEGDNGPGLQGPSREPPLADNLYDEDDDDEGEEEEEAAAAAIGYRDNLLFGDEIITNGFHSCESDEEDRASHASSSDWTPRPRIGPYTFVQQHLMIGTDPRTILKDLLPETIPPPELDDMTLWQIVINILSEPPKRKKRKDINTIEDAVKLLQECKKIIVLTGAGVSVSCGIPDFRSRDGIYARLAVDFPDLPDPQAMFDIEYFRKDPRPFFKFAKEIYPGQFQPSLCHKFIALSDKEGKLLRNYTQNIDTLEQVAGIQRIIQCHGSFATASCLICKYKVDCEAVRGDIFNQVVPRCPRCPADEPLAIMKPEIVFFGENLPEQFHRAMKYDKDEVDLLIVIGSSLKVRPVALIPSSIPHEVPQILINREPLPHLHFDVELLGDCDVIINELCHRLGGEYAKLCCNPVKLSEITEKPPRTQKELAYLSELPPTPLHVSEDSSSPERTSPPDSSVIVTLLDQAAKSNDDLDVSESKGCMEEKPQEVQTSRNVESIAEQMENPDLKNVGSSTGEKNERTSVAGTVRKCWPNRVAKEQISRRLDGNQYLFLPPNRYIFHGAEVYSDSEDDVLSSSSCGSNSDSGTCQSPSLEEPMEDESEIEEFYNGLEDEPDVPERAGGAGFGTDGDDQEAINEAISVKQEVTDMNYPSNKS
Nature of the data set: Inhibition of human recombinant SIRT1 assessed as deacetylation of N-acetyl lysine residue in p53 (317 to 320) after 30 mins by luciferase-mediated luminescence assay.

Data set [2] has as its target T2, NAD-dependent protein deacetylase sirtuin-2 (Homo sapiens, UniProt Q8IXJ6).
T2 sequence (Q8IXJ6 whole entry): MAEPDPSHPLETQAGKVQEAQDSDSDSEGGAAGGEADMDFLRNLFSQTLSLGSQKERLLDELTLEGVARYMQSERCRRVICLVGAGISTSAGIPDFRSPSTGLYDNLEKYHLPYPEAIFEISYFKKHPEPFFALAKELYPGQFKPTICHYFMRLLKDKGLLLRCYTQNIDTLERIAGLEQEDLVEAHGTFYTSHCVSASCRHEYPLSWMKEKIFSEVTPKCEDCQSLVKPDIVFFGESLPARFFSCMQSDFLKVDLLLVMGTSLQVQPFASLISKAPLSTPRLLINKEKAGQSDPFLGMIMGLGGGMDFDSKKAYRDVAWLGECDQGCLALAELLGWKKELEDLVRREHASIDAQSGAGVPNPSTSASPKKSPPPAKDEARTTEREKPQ
Nature of the data set: (§1) Non-competitive inhibition of human recombinant SIRT2 using Z-QPK(Me)2K(Ac) as substrate assessed as decrease in maximal enzyme activity preincubated for 60 mins followed by substrate addition measured after 30 mins by double-reciprocal plot analysis in presence of 185 to 5000 uM NAD+. Particulars: read-out: Ki(app). In a few lines:
(§2)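 Recombinant human SIRT2 at 0.2 unit/well, preincubated 60 min at 25 °C (400 rpm) with inhibitor at four levels including zero, 2.5% DMSO. Detection reagent (acetylated Z-QPK(Me)2K(Ac)-aminoluciferin, NAD and developer) was premixed 60 min at 37 °C, added, and incubated 30 min at 25 °C before luminescence was read. For line 17, substrate was varied (4.12–333.3 µM) at fixed NAD. For line 16, NAD was varied (four levels) at 38.5 µM substrate. Double-reciprocal plots were made, and their slopes replotted against inhibitor concentration for apparent Ki.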

Data set [3] concerns the target T3, NAD-dependent protein deacetylase sirtuin-2 (Homo sapiens) (UniProt Q8IXJ6).
T3 sequence (whole entry): T2 sequence (Q8IXJ6 whole entry)
The data set is described as §1. The method, boiled down: as §2

Data set [4] deals with T2, NAD-dependent protein deacetylase sirtuin-2. Description: Inhibition of human recombinant SIRT2 assessed as deacetylation of N-acetyl lysine residue in p53 (317 to 320) after 30 mins by luciferase-mediated luminescence assay.
Another data set is filed under the species Homo sapiens. Description: Inhibition of protease (unknown origin) using deacetylated peptide as substrate assessed as luminescence at 100 uM after 30 mins relative to control. More on the design: scale not given: the % may be the effect or the level left.
Data set [5] deals with T4, NAD-dependent protein deacetylase sirtuin-1 (Homo sapiens) (UniProt Q96EB6).
T4 sequence (whole entry): T1 sequence (Q96EB6 whole entry)
Description: Inhibition of human recombinant SIRT1 assessed as deacetylation of N-acetyl lysine residue in p53 (317 to 320) at 10 uM after 30 mins by luciferase-mediated luminescence assay relative to control. In a few lines: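 Recombinant human SIRT1 at 0.1 unit/well, with the enzyme amount chosen from the mid-linear range of a signal-to-noise titration, in Sirt-Glo buffer. Serially diluted inhibitor in DMSO covers a 10^3-fold range, with 2.5% DMSO final. The single-point screen is at a fixed 10 µM. Enzyme and inhibitor were agitated 30 min at 25 °C, then Sirt-Glo reagent added and shaken another 30 min at 25 °C before luminescence was read. Activity is % of the enzyme-only control after blank subtraction. IC50 comes from a sigmoidal fit of % activity against log concentration, run in triplicate across ≥2 independent experiments.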

For data set [6], the target named is T3, NAD-dependent protein deacetylase sirtuin-2 (Homo sapiens). Nature of the data set: Inhibition of SIRT2 in human MDA-MB-231 cells assessed as increase in acetylated p53 at Lys382 and alpha-tubulin level at 2 to 4 uM after 24 hrs by Western blot analysis. In kind it is cell-based. The method, boiled down: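 Cells seeded at 50,000 cells/mL in high-glucose DMEM containing compound (0.5% v/v DMSO) and incubated at 37 °C, 5% CO2: HepG2 6 h, MDA-MB-231 24 h. Washed cells were lysed on ice ≥20 min in Tris/NaCl/EDTA/Triton buffer with protease and phosphatase inhibitors, then protein measured by Bradford. SDS-PAGE blots were probed overnight at 4 °C with primary antibodies and detected by HRP/ECL, with re-probing after stripping. Each blot was repeated ≥3 times.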

Data set [7] is described as follows: Solubility of the compound in phosphate buffer at pH 7.4 at 25 degC by turbimetric method. In kind it is physicochemical. The method, boiled down:
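Turbidimetric solubility. Compound from DMSO stock was added to phosphate buffer pH 7.4 at 1–50 µM final, with 1% v/v DMSO. Plate shaken 30 min at 25 °C and absorbance read at 620 nm. Solubility is assigned to the concentration range where absorbance rises two-fold or more, from 3 separate determinations.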

Data set [8] is described as follows: Inhibition of luciferase (unknown origin) using deacetylated peptide as substrate assessed as luminescence at 25 uM after 30 mins relative to control. Set-up: scale not given: the % may be the effect or the level left.

Turning to `CCCCCCCCn1c2c(c3cc(-c4ccc(S(C)(=O)=O)cc4)ccc31)CNCC2`, the IC50 in data set [1] came to 16.7 µM; in [4], 3.8 µM. For the same molecule, in data set [2], the Ki came out at 3.7 µM. Also, the inhibition result in [3] is “Dose-dependent effect”; in data set [5] it was 48.5%. Besides, the Activity in the data set filed under Homo sapiens stood at 94.3%; in data set [8] it was 94.9%. In addition, in data set [6], the inhibition result is “Active”. In data set [7], this molecule came in with a kinetic solubility of 3.1 µM (≈ 1.36 µg/mL).
